The species entered for one experiment is Rattus norvegicus. Briefly: Inhibition of Aldehyde reductase in Sprague-Dawley albino rat at 100 uM. Summed up:
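Rat kidney ALR1 at 37 °C with 20 mM sodium D-glucuronate and 0.12 mM NADPH (stock levels), dialyzed enzyme, 0.1 M sodium phosphate pH 7.2; rate calibrated to 0.015 absorbance unit/min. NADPH oxidation followed at 340 nm; blank without substrate. Percent inhibition at 100 μM.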

The test system of the next experiment is Brain. Kind of experiment: Antioxidant activity in Sprague-Dawley albino rat brain homogenate assessed as inhibition of hydroxyl radical dependent lipoperoxidation measuring malondialdehyde production at 100 uM after 30 mins by TBARS assay. In kind it is functional, tissue-based. Summed up:
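Rat brain homogenized 10% (w/v) in phosphate buffer pH 7.4; 100 μL homogenate with 20 μM FeCl3 and 100 μM ascorbic acid (final), test compound at 100 μM final, 1 mL, 30 min at 37 °C. TBA/HCl added, boiled 10 min, n-butanol extraction, A532; TBARS as nmol MDA per 10 mg wet tissue vs tetramethoxypropane standard curve. At least two determinations in triplicate.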

In experiment [1] the target is Aldo-keto reductase family 1 member B1 (Rattus norvegicus, UniProt P07943). Kind of experiment: Inhibition of Sprague-Dawley albino rat lens ALR2 by spectrophotometry. In kind it is tissue-based, Lens of camera-type eye.
A further experiment relates to Liver. Kind of experiment: Induction of NO generation in Sprague-Dawley albino rat liver homogenate at 10^-4 M after 1 hr by Griess reaction. In kind it is functional, tissue-based. Summed up:
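Rat liver rinsed in ice-cold sucrose buffer (100 mM K2HPO4, 1 mM EDTA, 1.15% KCl, 0.25 M sucrose, 0.1% EtOH, pH 7.4), homogenized 1/6 w/v, gauze-filtered, spun 600g 10 min at 0 °C to remove nuclei. Incubated with compound 1 h at 37 °C; nitrite measured by Griess reaction at 543 nm, given as % NO2− (mol/mol) relative to compound added. At least two determinations in triplicate.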
(In general: Griess reagent forms a coloured azo dye with nitrite.)

In experiment [2] the target is Aldo-keto reductase family 1 member B1 (Rattus norvegicus) (UniProt P07943). Kind of experiment: Ratio of KM07100 IC50 to compound IC50 for Sprague-Dawley albino rat lens ALR2. In kind it is tissue-based. Particulars: Lens of camera-type eye.

The source made the active and inactive calls. No cut-off for these calls is given here.

The record followed here is ChEMBL document CHEMBL2176922, “Benzofuroxane derivatives as multi-effective agents for the treatment of cardiovascular diabetic complications. Synthesis, functional evaluation, and molecular modeling studies” (J Med Chem, 2012).

In the experiment filed under Rattus norvegicus, `O=S(=O)(Oc1ccc2nonc2c1)c1ccc(Cl)s1` gave an inhibition of 20%.

As to `[O-][n+]1onc2cc(OCc3ccc(Br)cc3F)ccc21`, the inhibition result in the experiment listed under Rattus norvegicus is “inactive”. The inhibition result in the experiment on Brain is “Active”. The compound further gave an IC50 in experiment [1] of 1410 nM. The outcome with Liver was inactive.

As to `[O-][n+]1onc2cc(OCc3ccc(F)cc3)ccc21`, the inhibition entry in the experiment filed under Rattus norvegicus was “inactive”. Moreover, in the experiment with Brain, the inhibition entry was “Active”. 820 nM corresponded to half-maximal inhibition in experiment [1] (IC50). Also, the outcome in the experiment on Liver was inactive.

Take `COc1ccc(COc2ccc3c(c2)no[n+]3[O-])cc1`: in the experiment filed under Rattus norvegicus, the inhibition entry was “inactive”. In addition, in the experiment with Brain, the inhibition result was “Active”. For the same compound, the IC50 in experiment [1] was determined as 4520 nM. In the experiment with Liver, this compound returned an Activity of 2%.

As to `Cc1ccc(COc2ccc3c(c2)no[n+]3[O-])cc1`, the inhibition in the experiment filed under Rattus norvegicus came to 24%. Besides, in the experiment on Brain, the inhibition result is “Active”. This compound also displayed an IC50 in experiment [1] of 830 nM. The Activity with Liver worked out at 2%.

As for `[O-][n+]1onc2cc(OCc3ccc(Br)cc3)ccc21`, the inhibition in the experiment filed under Rattus norvegicus came to 19%. The inhibition result with Brain is “Active”. In experiment [1], this compound gave a concentration for half-maximal inhibition (IC50) of 7360 nM. Besides, in the experiment on Liver, the Activity was determined as 2%.

Consider `[O-][n+]1onc2cc(OCc3ccc(C(F)(F)F)cc3)ccc21`, for which the inhibition in the experiment filed under Rattus norvegicus worked out at 14%. Moreover, the inhibition entry with Brain is “Active”. In experiment [1], the IC50 is 1940 nM. In the experiment with Liver, this compound showed an Activity of 2%.

`[O-][n+]1onc2cc(OCCc3ccccc3)ccc21` had an inhibition in the experiment listed under Rattus norvegicus of 11%. The inhibition entry with Brain is “Active”. Also, in experiment [1], the IC50 is 5900 nM. The Activity with Liver came out at 2%.

In the experiment filed under Rattus norvegicus, `[O-][n+]1onc2cc(OCc3ccc4ccccc4c3)ccc21` had an inhibition of 35%. Further, the inhibition entry in the experiment on Brain is “Active”. The compound further returned an IC50 in experiment [1] of 1430 nM. The Activity in the experiment with Liver was found to be 2%.

As for `Cc1c(C)c2c(c(C)c1O)CC[C@@](C)(CCC[C@H](C)CCC[C@H](C)CCCC(C)C)O2`, the inhibition entry in the experiment on Brain is “Active”.

Consider `[O-][n+]1onc2cc(OCc3ccccc3)ccc21`, for which the Ratio IC50 in experiment [2] was 36. In addition, the inhibition was determined as 26% in the experiment filed under Rattus norvegicus and 50% in the experiment with Brain. In experiment [1], this compound returned an IC50 of 990 nM. Also, the Activity in the experiment on Liver is 2%.

For the compound `[O-][n+]1onc2cc(OCc3ccc(Cl)cc3)ccc21`, the inhibition in the experiment filed under Rattus norvegicus was 19%. For the same compound, the inhibition entry with Brain is “Active”. Besides, it took 920 nM to reach half-maximal inhibition in experiment [1] (IC50). This compound also gave an Activity in the experiment with Liver of 2%.

Take `O=[N+]([O-])c1cccc(COc2ccc3c(c2)no[n+]3[O-])c1`: the inhibition in the experiment listed under Rattus norvegicus worked out at 5%. Besides, the inhibition result with Brain is “Active”. Half-maximal inhibition in experiment [1] (IC50) required 460 nM. In addition, in the experiment with Liver, the Activity is 2%.

As to `[O-][n+]1onc2cc(OCc3nc4ccccc4s3)ccc21`, the inhibition in the experiment filed under Rattus norvegicus worked out at 38%. The inhibition result with Brain was “Active”. Also, half-maximal inhibition in experiment [1] (IC50) required 420 nM. In addition, the outcome in the experiment on Liver was inactive.

A word on the inhibition: it is the change of the read-out against control, counted positive when it falls. A word on the IC50: it is the point on the concentration scale where inhibition reaches its midpoint.
